Screening results from PubChem.
GPR7 antag – blocks human GPR7 receptor signaling; GPR7-expressing cells, fluorescence antagonist assay; inhibition, % at 4.4 µM; 1.1% of 290,000 active; AID 1861; in the data active means inhibition above about 16%, passing the limit was not always enough;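 further: cells stimulated with the agonist NPW; 0% = agonist with vehicle and 100% = vehicle without agonist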
Target sequence (P48145 whole entry, looked up): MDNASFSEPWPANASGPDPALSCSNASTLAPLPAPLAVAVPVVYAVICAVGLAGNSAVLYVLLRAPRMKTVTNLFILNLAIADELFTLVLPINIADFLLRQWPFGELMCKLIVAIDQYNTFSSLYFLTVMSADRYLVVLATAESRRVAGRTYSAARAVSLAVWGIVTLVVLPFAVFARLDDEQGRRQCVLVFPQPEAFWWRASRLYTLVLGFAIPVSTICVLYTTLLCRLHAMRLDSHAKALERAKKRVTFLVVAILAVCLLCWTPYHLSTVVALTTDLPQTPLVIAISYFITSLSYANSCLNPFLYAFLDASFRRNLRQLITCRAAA
CHO parental Ca – counter-screen: ATP calcium response change in parental CHO cells | inhibition, % at 5.6 µM | 0.63% of 330,000 active | AID 463079 | parental CHO-K1, ATP-induced calcium, Fluo-8 fluorescence;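 active means inhibition above that plate's mean sample inhibition plus 3 SD, cut at about 26% in these data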;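 further: 0% = ATP-challenged DMSO wells and 100% = DMSO wells without ATP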
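Material – parental CHO cells · Reagent – ATP stimulus · Compound – single nominal dose of 5.6 µM per compound · Detection – Fluo-8 fluorescence · Read-out basis – percent inhibition of calcium signal · Controls – ATP-challenged DMSO wells low, unchallenged DMSO wells high · Repeats – no replicates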
OX1R antag-1 – blocks the human orexin 1 receptor; O43613; 1.8% of 330,000 active; AID 485270; inhibition, % at 6.6 µM; OX1R-expressing cells, FRET antagonist read-out; in the data active means inhibition mostly above about 38%, no sharp cut-off; inactive means mostly below about 40%;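 further: 0% = agonist challenge alone and 100% = reference antagonist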
OX1R antag-2 – human HCRTR1 antagonism; O43613; CHO/OX1R cells, Fluo-8 calcium fluorescence, orexin A; inhibition, % at 5 µM; 0.43% of 330,000 active;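 active means inhibition above its plate's threshold, mean inhibition of all tested compounds on the plate plus 3 SD, cut at about 37% in these data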;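 further: 0% = orexin A challenge wells and 100% = SB-334867-A antagonist wells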
GalR3 antagonist – blocks the human galanin receptor 3 | AID 651719 | inhibition, % at 3 µM | O60755 | 0.44% of 360,000 active | HEK293 GalR3-CNG cAMP membrane potential fluorescence; galR3 body fused to GalR1 C-terminus;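 active means inhibition above the screen-wide average plus 3 SD, cut at about 13% in these data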;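 further: forskolin and galanin both at EC90 stimulate the cells; cAMP rise reported by CNG channel membrane potential dye signal; 0% = forskolin plus galanin with DMSO and 100% = forskolin alone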
Target sequence (O60755 1-299 limits assumed): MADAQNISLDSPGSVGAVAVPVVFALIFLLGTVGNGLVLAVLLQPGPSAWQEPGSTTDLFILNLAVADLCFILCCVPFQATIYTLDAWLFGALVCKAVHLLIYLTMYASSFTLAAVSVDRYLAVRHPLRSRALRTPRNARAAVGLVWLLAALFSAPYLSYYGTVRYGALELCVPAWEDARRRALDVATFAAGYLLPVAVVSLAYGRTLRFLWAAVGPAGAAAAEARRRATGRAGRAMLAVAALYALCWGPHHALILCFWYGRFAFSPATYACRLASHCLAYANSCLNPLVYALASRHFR
The depositor's hits bear a star; / = no result given. Only some compounds are listed: those with a hit (about 3.1% of all), similar ones and a draw of the others.

SMILES	GPR7 antag	CHO parental Ca	OX1R antag-1	OX1R antag-2	GalR3 antagonist
CN(Cc1cccs1)C(=O)CCc1c[nH]c2ccccc12	-5	2	28	-15	-8
CCCOc1ccc(OC(=O)c2ccc(Br)o2)cc1	2	56*	32	67*	-5
CCOC(=O)N1CCN(c2cc(NCCC(=O)O)c3c4c(onc24)-c2ccccc2C3=O)CC1	-16	-17	73*	-28	/
Cc1ccccc1C(=O)Nc1cccc(-c2cn3ccccc3n2)c1	-10	-20	73*	-24	-7
O=C(/C=C/c1ccc(Br)cc1)c1ccc(NC(=O)c2ccco2)cc1	8	-21	38	-9	-3
C[C@@H]1CN([C@H](C)CO)C(=O)CCCn2cc(nn2)CO[C@H]1CN(C)C(=O)Cc1ccccc1	/	/	/	/	-8
Cc1ccc(C)c(S(=O)(=O)N2CCCC2CNC(=O)C(=O)NCCc2ccco2)c1 (stereo not drawn)	/	-15	58*	11	-6
CCCCN(C(=O)c1ccc([N+](=O)[O-])o1)c1c(N)n(CCCC)c(=O)[nH]c1=O	/	-22	62*	-22	-6
CSc1nc(N)nc(-c2cccs2)c1C#N	0	12	101*	27	-4
C=CCOn1c(=O)c(-c2ccc(OC)c(OC)c2)[n+]([O-])c2ccccc21	-11	-7	61*	-33	-5
O=C(CCC(=O)N1CCOc2ccccc21)NCCCN1CCN(Cc2ccccc2)CC1	21*	-20	6	-7	/
COc1cccc(CNC(=S)Nc2ccc3c(c2)c(=O)n(C)n3Cc2ccc(F)cc2)c1	/	/	/	/	-3
Cc1csc(NC(=O)c2cc3c(s2)-c2ccccc2OC3)n1	-7	0	69*	10	-3
C[C@@H]1CN([C@H](C)CO)C(=O)CCCn2cc(nn2)CO[C@H]1CN(C)S(=O)(=O)c1ccc(Cl)cc1	/	/	/	/	-5
CCCc1c(Cc2cccc(F)c2)ncn1CCc1ccccc1OC	/	/	/	/	-8
COc1cc(/C=C/C(=O)c2ccc3c(c2)OCO3)cc(Cl)c1O	18	44*	13	49*	-6
CCOC(=O)c1c(C)[nH]c(C(=O)COC(=O)c2ccc(O)cc2)c1C	-4	27*	8	10	-3
CN1/C(=C\C(=O)COC(=O)c2ccc(O)c(O)c2)C(C)(C)c2ccccc21	3	50*	12	40*	-5
Cc1c(CCOC(=O)c2ccccc2)sc[n+]1Cc1ccccc1	-7	-2	-2	-3	-3
CCOC(=O)c1sc(NC(=O)c2ccco2)nc1C	/	-11	14	-9	-2
O=C(CNC(=O)C(c1ccccc1)c1ccccc1)N/N=C/c1cccnc1	20*	-9	5	-26	-4
Nc1ccc(O)c([N+](=O)[O-])c1	/	5	49*	-10	-1
O=C(CN(c1cccc(C(F)(F)F)c1)S(=O)(=O)c1ccc(Cl)c([N+](=O)[O-])c1)NCc1ccccc1Cl	14	11	23	8	-12
O=C(COc1ccccc1/C=C1\SC(=O)NC1=O)Nc1ccc(F)cc1	3	-4	77*	-22	-5
CCCCC1=C([O-])C2N=CC=CC2=[N+](c2ccccn2)C1=O (stereo not drawn)	2	1	40	5	3
SMILES	GPR7 antag	CHO parental Ca	OX1R antag-1	OX1R antag-2	GalR3 antagonist
COc1ccc2oc3ccc(OC)cc3c(=O)c2c1	0	-5	62*	-28	-1
N=c1c(C(=O)NCCN2CCOCC2)cc2c(=O)n3ccccc3nc2n1Cc1ccc(F)cc1	-8	-7	60*	-9	-3
CN1N=C(N)c2cn(C3OC(COP(=O)(O)O)C(O)C3O)c3ncnc1c23 (stereo not drawn)	/	/	/	/	-6
COc1ccccc1N1C(=O)CC(Nc2ccc(N3CCOCC3)cc2)C1=O (stereo not drawn)	-12	5	71*	-18	-2
COc1ccc(NC(=O)c2c(Nc3ccccc3)sc(C(=O)c3ccc(F)cc3)c2N)cc1	0	31*	19	14	-7
Cc1ccc(C)c(S(=O)(=O)N2CCCCC2CCNC(=O)C(=O)NCCc2ccco2)c1 (stereo not drawn)	/	-29	55*	-2	-5
COC(=O)c1cc(C(=O)OCC(=O)N2CCCCC2)cc([N+](=O)[O-])c1	/	-7	56*	2	-6
COc1ncc(-c2ccc3c(c2)S(=O)(=O)c2cccc(C(=O)O)c2C3=O)cn1	/	7	38*	-1	-4
CCc1cc2c(N3CCN(c4ccccc4)CC3)ncnc2s1	4	60*	31	58*	-4
COC(=O)[C@]12C[C@H](CC(=O)NCc3cccc4ccccc34)C(=O)N(Cc3ccc4c(c3)OCO4)C1=C[C@H](COCc1ccccc1)O[C@@H]2C	/	/	/	/	-3
COc1ccc(NC(=O)CN2CCCC2c2cccs2)cc1S(=O)(=O)N1CCCCC1 (stereo not drawn)	/	6	8	15	0
Cc1ccc(NC2=CC(=O)C(=O)c3ccccc32)cc1	-1	-22	52*	-21	-4
COc1ccc(NC(=O)Nc2ccc(OC)cc2)cc1	-10	0	16	-8	-5
CCN(C(=O)CSc1nc2cc(C(=O)O)ccc2c(=O)n1-c1ccccc1F)C1CCS(=O)(=O)C1 (stereo not drawn)	/	/	/	/	-2
N#Cc1cccc(NC(=O)COC(=O)c2cc(S(=O)(=O)Nc3ccccc3Cl)ccc2O)c1	/	4	38*	15	-4
CN(C)c1ccc(/C=C2\CCCc3c2nc2ccccc2c3C(=O)O)cc1	4	10	39	1	-8
C[C@H]1[C@@H]2C[C@@]3(O[C@H](c4ccccn4)N=C3C[C@@H]1c1ccccc1)N(Cc1ccncc1)C2=O	/	/	/	/	-7
CCCCN1CC(COCc2ccccc2)Oc2cccc(Sc3ccc(OC)c(OC)c3)c2S1(=O)=O (stereo not drawn)	/	/	/	/	-5
COc1ccc(C(=O)Nc2ccc(S(=O)(=O)N3CCOCC3)cc2)cc1	/	-7	4	-16	-4
CCCCS(=O)(=O)N1CCCc2nc(CC)c(CC)cc21	/	/	/	/	-5
CCCCC[C@H](C)N1C[C@H](COCc2ccccc2)Oc2cc(N3CCC[C@H]3COC)ccc2S1(=O)=O	/	/	/	/	-5
NC(=O)c1cc(Cc2ccccc2)sc1NC(=O)c1ccco1	-15	-19	26	-15	-4
Cc1cc(C)n2nc(C(=O)N/N=C/c3cccs3)nc2n1	-5	-3	35*	-19	-9
O=C1NC(=Nc2ccccc2Cl)S/C1=C\c1ccc(C(=O)O)cc1	-15	-3	3	0	-8
CCn1c(N2CCN(C(=S)NCC(C)C)CC2)nc2ccccc21	-4	-7	0	-12	0
Fc1ccc2nc(-c3ccc(CN4CCC5(CC4)CNc4ccccc45)cc3)c(-c3ccccc3)nc2c1	/	/	/	/	-1
CCCCc1nc(NCCO)c(C#N)c2c1CCCC2	-13	50*	15	-40	6
